High-throughput results: PubChem, several laboratories
Sampled rows, rich in hits. Any-hit rate of the full collection: about 2.4%.
Runt-CBFb FRET: Runt domain-CBFb interaction inhibition; Q01196+Q13951; Cerulean-Runt/Venus-CBFb FRET ratio 530/480, 1 h; inhibition, % at 20 µM; 0.46% of 220,000 active;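 active = inhibition over about 50% at 20 µM in the single-dose screen, limit read from the data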;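 also: 0% = DMSO wells and 100% = excess unlabeled CBFb competitor control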
Target sequence (Q01196 whole entry, looked up, the tested form may be a part): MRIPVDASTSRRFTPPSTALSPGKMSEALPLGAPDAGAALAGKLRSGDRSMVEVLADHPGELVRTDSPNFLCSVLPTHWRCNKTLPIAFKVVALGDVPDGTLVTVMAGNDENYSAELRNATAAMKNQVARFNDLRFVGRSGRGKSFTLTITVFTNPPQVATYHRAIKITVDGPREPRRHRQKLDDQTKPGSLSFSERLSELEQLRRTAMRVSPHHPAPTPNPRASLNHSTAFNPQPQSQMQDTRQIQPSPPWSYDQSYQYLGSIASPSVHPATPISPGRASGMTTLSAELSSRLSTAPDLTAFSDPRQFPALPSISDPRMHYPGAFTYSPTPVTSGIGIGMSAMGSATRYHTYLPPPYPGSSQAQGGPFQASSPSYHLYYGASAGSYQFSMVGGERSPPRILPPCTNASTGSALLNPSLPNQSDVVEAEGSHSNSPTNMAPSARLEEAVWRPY
Target sequence (Q13951 whole entry, looked up, the tested form may be a part): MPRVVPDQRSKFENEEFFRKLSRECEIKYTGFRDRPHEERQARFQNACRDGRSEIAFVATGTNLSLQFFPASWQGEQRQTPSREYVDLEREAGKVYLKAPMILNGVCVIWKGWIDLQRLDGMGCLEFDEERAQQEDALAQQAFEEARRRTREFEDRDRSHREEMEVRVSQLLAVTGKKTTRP
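Schedule: protein complex preformed 1 h, compound exposure 1 h, room temperature, dark; test system: Cerulean-labeled Runt domain protein; amount: 100 nM per protein; buffer or medium: Tris 50 mM pH 7.5, KCl, K2SO4, 0.01% BSA; read-out: loss of energy transfer signal; detection: FRET fluorescence; controls: 5 µM unlabeled CBFb as full-inhibition high control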
Runt-SMMHC FRET: Runt domain-CBFb-SMMHC interaction inhibition; Cerulean-Runt/Venus-CBFb-SMMHC FRET ratio 530/480, 1 h; inhibition, % at 20 µM; 0.74% of 220,000 active;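 active = mean inhibition across duplicate retests at 20 µM reaching about 50%, limit read from the data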;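 also: 0% = DMSO wells and 100% = wells with excess untagged CBFb-SMMHC; inhibitors lower the FRET ratio by blocking Runt binding to CBFb-SMMHC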
MEX-5 binding: C. elegans MEX-5 TCR-2 RNA binding activity | activity score (negative = inhibition of binding), % at 10 µM | MEX-5/FITC-TCR2 RNA binding, fluorescence polarization; stronger effect = lower value | 0.38% of 300,000 active | AID 1832 | Q9XUB2;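 active = inhibition past about -25% in most replicates, and total fluorescence under double the plate's negative control median, limit read from the data; inconclusive = replicates evenly split on the limit, or fluorescence at least double controls; inactive = too little inhibition in most replicates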;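 also: 0% = DMSO and -100% = 5 µM competing unlabeled TCR2 RNA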
EBV gp42 block: inhibitors of Epstein-Barr virus glycoprotein 42; Fluorescence polarization binding assay, mP read-out; 0.42% of 220,000 active; inhibition, % (tested at 21.74 µM); AID 1085; Q1HVG2; in the data active = inhibition above about 50%
RanGTP-Imp inh: disruptors of Ran-importin-beta complex formation – biochemical, FRET, CFP-Ran, YFP-importin-beta, homogeneous, primary screen. 1.1% of 300,000 active. cell-free CFP-Ran/YFP-importin-beta FRET ratio. inhibition, % (concentration not given with the values);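 active = more than half of the replicate wells show a fall in the fluorescence ratio signal beyond about 16%, limit read from the data, passing the limit was not always enough; inconclusive = exactly half of the replicate wells pass the set limit; inactive = fewer than half of replicates pass the limit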;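 also: 0% = DMSO wells and 100% = Ran loaded with GDP instead of GTP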
LANA-H2B inh: blocks KSHV LANA binding to histone H2A/H2B; 0.6% of 320,000 active; cell-free LANA-H2A/H2B peptide, fluorescence polarization; inhibition, % (test concentration not listed); AID 2629; Q9QR71; in the data active = inhibition mostly above about 10%, no sharp cut-off; inactive = mostly below about 6.7%
An asterisk follows results filed as active; ? = inconclusive; nt = not tested or not shown; + = active, no number.

SMILES | Runt-CBFb FRET | Runt-SMMHC FRET | MEX-5 binding | EBV gp42 block | RanGTP-Imp inh | LANA-H2B inh
CCCCOC(=O)Nc1cccc(C(=O)OCC)c1 | -1.8 | -3.1 | -2.7 | -19.0 | 7.4 | -8.0
O=C(CC1C(=O)NCCN1Cc1cccc(F)c1)NCCCN1CCCC1=O (stereo not drawn) | nt | nt | -9.1 | nt | ? | 14.9*
COc1ccc(OC)c(C2C3=C(CCCC3=O)Nc3nnnn32)c1 (stereo not drawn) | -1.0 | 1.6 | -2.3 | -11.6 | 7.6 | 2.1
Cc1cc(C(=O)N/N=C/c2ccc(-c3cccc(Br)c3)o2)n[nH]1 | -1.8 | -10.8 | -1.9 | -15.5 | -1.7 | -2.5
CCC1CCCCN1C(=O)CCn1ccnc1 (stereo not drawn) | 1.8 | -0.9 | 0.2 | -4.6 | -3.2 | 5.4
O=c1c(O)cccc2cc(O)c(O)c(O)c12 | 23.5 | -3.7 | -36.7* | 81.8* | ? | 0.8
O=C(Cc1cccc(C(F)(F)F)c1)NCc1cccnc1 | nt | nt | -0.1 | nt | -3.7 | 5.3
O=C(CCN1CCN(c2ccccc2)CC1)N/N=C/c1ccc(O)c(O)c1O | 14.5 | 3.7 | -0.2 | 57.8* | -3.8 | nt
O=C(NCC(=O)N(c1ccccc1)C(C(=O)NC1CCCC1)c1cccnc1)c1ccco1 (stereo not drawn) | -1.1 | 4.6 | 0.2 | -16.9 | 1.4 | 0.2
Cc1ccc(CNC(=O)C2CCN(S(=O)(=O)c3c(C)noc3/C=C/N(C)C)CC2)cc1 | nt | nt | -8.9 | nt | 2.0 | -1.1
Cc1c(C)c2cc(Cl)c(O)c(CN3CCCCC3)c2oc1=O | 35.1 | 88.7* | -0.9 | 0.1 | ? | 3.7
CCCCNc1ncnc2sc3c(c12)CCN(CCC)C3 | nt | nt | 3.5 | nt | -1.3 | -0.3
O=C(CN(C(=O)c1csnn1)c1cccc(Cl)c1)NC1CCCCC1 | nt | nt | -0.8 | nt | 0.0 | 1.0
COc1cc(C(=O)OCC(=O)NC(=O)NC2CCCCC2)cc(Cl)c1OC | nt | nt | 1.1 | nt | 1.2 | -6.2
Cc1ccc(S(=O)(=O)NCCOCCNS(=O)(=O)c2ccc(C)cc2)cc1 | -1.6 | 2.2 | -1.1 | -4.0 | 2.6 | 2.6
Cc1ccc(O)c(N=Nc2ccccc2)n1 | nt | nt | 1.1 | nt | -1.9 | 0.1
OCCN1CCN(Cc2cc(Cl)c3cccnc3c2O)CC1 | 3.6 | -5.5 | -6.4 | -0.6 | 40.3* | 1.9
N#Cc1c(-c2ccccc2Cl)cc(-c2ccccc2)[nH]c1=S | 8.6 | -3.8 | -0.9 | 10.7 | 1.0 | 4.6
CCOC(=O)N1CC=C2C(C#N)=C(N)C(C#N)(C#N)[C@H](c3ccccc3OCC)[C@H]2C1 | 0.2 | -0.7 | -3.8 | -9.8 | 3.4 | -3.3
COC(=O)c1ccccc1NC(=O)NCc1ccncc1 | 1.4 | -1.9 | -1.2 | -7.9 | 3.8 | 34.8*
CCCCN(CCCC)CCCNC(=O)Cn1cc2c(n1)-c1c(oc(C(=O)N3CCCC3)c1C)CC2 | nt | nt | 0.6 | nt | -6.1 | 10.9
C[C@H]1CN([C@@H](C)CO)C(=O)c2cccc(NC(=O)Nc3ccc(C(F)(F)F)cc3)c2O[C@@H]1CN(C)S(=O)(=O)c1ccc(Cl)cc1 | nt | nt | nt | nt | nt | 14.8*
CCCCN(CC)Cc1c(O)ccc2c3c(c(=O)oc12)CCC3 | 36.8 | 73.2* | 0.2 | -3.3 | -3.0 | -0.2
Cc1ccc(Cn2c(=N)c(C(=O)NC3CCCCC3)cc3c(=O)n4ccccc4nc32)cc1 | nt | nt | ? | nt | 161.1* | -2.8
CC(C)Cn1c(-c2cccs2)nc2nc3ccccc3nc21 | 45.8 | 103.6* | 5.5 | -19.7 | 8.0 | 0.5
SMILES | Runt-CBFb FRET | Runt-SMMHC FRET | MEX-5 binding | EBV gp42 block | RanGTP-Imp inh | LANA-H2B inh
O=C1CCCCC1Sc1nnc(Nc2ccccc2)s1 (stereo not drawn) | 1.6 | 0.8 | 1.0 | -14.7 | 3.7 | -1.6
C=CCNC(=O)c1cccc(Br)c1 | 2.6 | -1.7 | -0.9 | -14.6 | 23.5* | 1.8
Cc1cc(C)c2nc(Cl)c(Cl)nc2c1 | -0.5 | 2.1 | -0.4 | -5.6 | -2.1 | 6.5
CCn1c(C)c(C(C)=O)c(N2CCN(c3cccc(Cl)c3)CC2)nc1=S | -37.5 | 54.2 | -5.8 | -0.6 | 28.5* | -2.9
COc1ccc2nc3cc(Cl)ccc3c(Nc3cc(CN4CCCC4)c(O)c(CN4CCCC4)c3)c2n1 | nt | nt | -35.7* | nt | ? | -2.0
COc1ccc(-c2nc3ccccc3s2)cc1O | 1.6 | 0.7 | 0.0 | -9.6 | -22.1 | -1.7
O=C(CSc1nc2ccccc2s1)Nc1ccc(Cl)c(C(=O)O)c1 | 16.1 | 16.6 | 0.3 | -10.7 | 3.4 | 1.2
CC(NC(=O)c1ccc(S(=O)(=O)NCc2ccco2)cc1)c1ccc(F)cc1 (stereo not drawn) | nt | nt | nt | nt | nt | 1.1
CCOC(=O)c1c(NC(=O)CN2C(=O)NC3(CCCC3)C2=O)sc(C)c1CC | nt | nt | -1.9 | nt | 1.7 | 2.4
CC(C)CN(C(=O)COC(=O)Cc1c[nH]c2ccccc12)c1c(N)n(Cc2ccccc2)c(=O)[nH]c1=O | nt | nt | 6.1 | nt | 3.9 | 1.8
CC(=O)NCCn1c(SCC(=O)NC2CCCCC2)nc2ccccc2c1=O | 0.6 | 0.2 | 0.8 | -2.0 | 18.1* | -2.6
O=C(NCCN1CCOCC1)c1c(O)nc2ccccn2c1=O | nt | nt | 1.8 | nt | 2.7 | -1.3
COC(=O)c1c(NC(=O)c2ccco2)sc2c1CCN(C(C)C)C2 | nt | nt | 6.1 | nt | 53.6* | -7.4
Cn1ncc2c(NNC(=O)Cc3ccccc3)ncnc21 | -0.9 | 5.9 | -34.7* | -10.3 | -1.4 | -1.8
CCN(C(=O)COC(=O)CNC(=O)c1ccc(F)cc1)C1CCS(=O)(=O)C1 (stereo not drawn) | 0.4 | 3.5 | -0.9 | 12.2 | -2.9 | -4.7
CC1(C)CC2CC(C)(CN2C(=O)COC(=O)c2cncc(Br)c2)C1 (stereo not drawn) | nt | nt | nt | nt | nt | -2.0
Cc1cc(NCCCOC(C)C)n2c(nc3ccccc32)c1C#N | nt | nt | 1.9 | nt | 26.0* | -1.6
CC(=O)N1CCc2c(sc(NC(=O)C3CCCCC3)c2C(N)=O)C1 | nt | nt | -27.2* | nt | ? | 8.5
Oc1ccc(C2=CSC3=NCCN23)cc1O | nt | nt | -30.3* | nt | 6.2 | 2.4
COC(=O)c1ccccc1NC(=O)NC1CCN(Cc2ccccc2)CC1 | 90.9* | -2.7 | -0.9 | -25.8 | -1.2 | 0.7
COc1ccc(N=Cc2nc(-c3ccco3)oc2O)cc1 | 1.3 | 4.6 | -3.3 | -9.1 | 20.3* | 6.5
Cc1ccc(-n2c(C)cc(/C=N/NC(=O)Cn3c4ccccc4c(=O)c4ccccc43)c2C)cc1 | 105.5* | nt | 0.3 | -27.1 | nt | 7.5
